GI50 and viability data for 19 compounds are collected here from ChEMBL document CHEMBL3797032, “Synthesis and in vitro growth inhibitory activity of novel silyl- and trityl-modified nucleosides” (Bioorg Med Chem, 2016).

Molecules are shown by their SMILES.

The nature of data set [1]: Growth inhibition of human Hs683 cells assessed as reduction in cell viability incubated for 72 hrs by MTT assay. The format is functional. As to conditions: Hs 683, 72 h. Summed up:
(§1)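 Glioma cells grown adherent: Hs683 in DMEM + 5–10% FBS, U373 in Earle's MEM + 10% FBS and 1 mM sodium pyruvate; trypan blue viability check before use. Exposed for 72 h to 0.01–100 μM, narciclasine as positive control. MTT read-out with formazan dissolved in DMSO; GI50 is the concentration giving 50% growth reduction versus untreated controls.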

A further data set has as its system Jurkat. As to the kind of experiment: Growth inhibition of human Jurkat cells assessed as cell viability at 100 uM incubated for 24 hrs by MTT assay. As to conditions: read-out: Activity. The format is functional. The essentials: (§2)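 Leukemic lines (HL-60, K562, Jurkat) grown in suspension in RPMI-1640 + 10% heat-inactivated FBS. Colorectal HT-29 and Caco-2 grown adherent in DMEM + 5–10% FBS. Cells kept at 37 °C, 5% CO2, and checked for viability by trypan blue before use. Single final concentration 100 μM for 24 h at 37 °C, camptothecin as positive control. MTT read-out with formazan dissolved in DMSO; viability expressed relative to untreated control set at 100%.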

The nature of data set [2]: Growth inhibition of human Caco2 cells assessed as cell viability at 100 uM incubated for 24 hrs by MTT assay. The format is functional. As to conditions: Caco-2, 24 h, read-out: Activity. The essentials: as §2
The test system of the next data set is HT-29. The data set can be described thus: Growth inhibition of human HT-29 cells assessed as cell viability at 100 uM incubated for 24 hrs by MTT assay. The format is functional. The following applies: HT-29, 24 h, read-out: Activity. The essentials: as §2
Data set [3] can be described thus: Growth inhibition of human U373 cells assessed as reduction in cell viability incubated for 72 hrs by MTT assay. The following applies: U373 MG. The format is functional, U-373MG ATCC. Summed up:
as §1

The subject of another data set is K562. As to the kind of experiment: Growth inhibition of human K562 cells assessed as cell viability at 100 uM incubated for 24 hrs by MTT assay. The format is functional. As to conditions: K562, 24 h, read-out: Activity. Summed up: as §2
Data set [4] in a line: Growth inhibition of human HL60 cells assessed as cell viability at 100 uM incubated for 24 hrs by MTT assay. The format is functional. As to conditions: HL-60, 24 h, read-out: Activity. The essentials: as §2
Data set [5] in a line: Growth inhibition of human WBC cells assessed as cell viability at 100 uM incubated for 24 hrs by MTT assay. The format is cell-based. As to conditions: WBC cells (white blood cells), read-out: Activity. Summed up:
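Freshly isolated human peripheral leucocytes from volunteers, exposed at a single final concentration of 100 μM for 24 h, camptothecin as comparator. Viability read by MTT assay with formazan dissolved in DMSO.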

As to `COc1ccc(C(OC[C@H]2O[C@@H](n3ccc(=O)[nH]c3=O)[C@H](O)[C@@H]2O)(c2ccccc2)c2ccc(OC)cc2)cc1`, the GI50 in data set [1] stood at 39 µM; in data set [3] it was 40 µM. For the same compound, the viability at 100 µM in the data set with Jurkat was found to be 5.2%; in data set [2] it was 26.1%; with HT-29 it was 27.8%; in the data set on K562, 8.3%; in data set [4], 6.5%. Besides, the viability at 24 h, 100 µM in data set [5] worked out at 82.7%.
In the case of `CC(=O)O[C@@H]1[C@H](OC(C)=O)[C@@H](CO[Si](c2ccccc2)(c2ccccc2)C(C)(C)C)O[C@H]1n1ccc(=O)n(C(=O)c2ccccc2)c1=O`, the GI50 in data set [1] is 35 µM; in data set [3], 26 µM.
Turning to `CC(C)(C)[Si](OC[C@H]1O[C@@H](n2ccc(=O)[nH]c2=O)[C@H](O)[C@@H]1O)(c1ccccc1)c1ccccc1`, the values for the GI50 in data set [1] and in data set [3] were 35 µM and 36 µM, respectively. The viability at 100 µM in the data set with Jurkat was 6.3%; in data set [2], 37.4%; in the data set with HT-29 it was 29.4%; in the data set on K562, 9.4%; in data set [4], 5.6%. In data set [5], the viability at 24 h, 100 µM amounted to 61.5%.
On to `Cc1cn([C@@H]2O[C@@H]3CO[Si](C(C)C)(C(C)C)O[Si](C(C)C)(C(C)C)O[C@H]3[C@H]2O)c(=O)[nH]c1=O`, for which the results for the GI50 in data set [1] and in data set [3] were 91 µM and 87 µM, respectively.
In the case of `CC(C)(C)[Si](OC[C@H]1O[C@@H](n2ccc(N)nc2=O)[C@H](O)[C@@H]1O)(c1ccccc1)c1ccccc1`, the GI50 in data set [1] was determined as 40 µM; in data set [3] it was 28 µM. Also, the viability at 100 µM was determined as 16% in the data set with Jurkat; 37.2% in data set [2]; 25.6% with HT-29; 35.6% in the data set with K562; 26% in data set [4]. In addition, in data set [5], the viability at 24 h, 100 µM was 100%.
With `CC[C@@]1(O)C(=O)OCc2c1cc1n(c2=O)Cc2cc3ccccc3nc2-1` [CAMPTOTHECIN], the viability at 100 µM with Jurkat amounted to 8.9%; in data set [2], 12.8%; in the data set on HT-29, 11.4%; with K562, 39.6%; in data set [4], 23.4%. Further, the viability at 24 h, 100 µM in data set [5] was determined as 34.6%.
Turning to `O=C1N[C@@H]2C(=C[C@H](O)[C@@H](O)[C@H]2O)c2cc3c(c(O)c21)OCO3` [NARCICLASINE], the GI50 in data set [1] worked out at 0.04 µM; in data set [3] it was 0.029 µM.
The matching figures for `Cc1cn([C@@H]2O[C@H](CO[Si](C)(C)C(C)(C)C)[C@@H](O)[C@H]2O)c(=O)[nH]c1=O`: 77 µM and over 100 µM.
The matching figures for `CC(C)[Si]1(C(C)C)OC[C@H]2O[C@@H](n3ccc(=O)n(C(=O)c4ccccc4)c3=O)[C@H](O)[C@@H]2O[Si](C(C)C)(C(C)C)O1`: 29 µM and 29 µM.
Regarding `Cc1cn([C@@H]2O[C@H](CO[Si](c3ccccc3)(c3ccccc3)C(C)(C)C)[C@@H](O)[C@H]2O)c(=O)[nH]c1=O`, the GI50 in data set [1] was 27 µM; in data set [3], 25 µM.
Consider `CC(C)[Si]1(C(C)C)OC[C@H]2O[C@@H](n3ccc(=O)[nH]c3=O)[C@H](O)[C@@H]2O[Si](C(C)C)(C(C)C)O1`, for which the results for the GI50 in data set [1] and in data set [3] were 83 µM and 81 µM, respectively.
On to `CC(C)C(C)(C)[Si](C)(C)OC[C@H]1O[C@@H](n2ccc(=O)[nH]c2=O)[C@H](O)[C@@H]1O`, for which the GI50 in data set [1] and in data set [3] was over 100 µM in each case.
For the compound `CC(=O)O[C@@H]1[C@H](OC(C)=O)[C@@H](CO[Si](c2ccccc2)(c2ccccc2)C(C)(C)C)O[C@H]1n1ccc(=O)[nH]c1=O`, the GI50 stood at 29 µM in data set [1] and 32 µM in data set [3]. Besides, the viability at 100 µM in the data set with Jurkat was over 50%; in data set [2], over 50%; with HT-29 it was over 50%; in the data set on K562 it was 35.5%; in data set [4], 11.2%. The viability at 24 h, 100 µM in data set [5] is 100%.
As to `CC(C)[Si]1(C(C)C)OC[C@H]2O[C@@H](n3ccc(=O)[nH]c3=O)C(=O)[C@@H]2O[Si](C(C)C)(C(C)C)O1`, the values for the GI50 in data set [1] and in data set [3] were 70 µM and 71 µM, respectively.
`COc1ccc(C(OC[C@H]2O[C@@H](n3ccc(=O)[nH]c3=O)[C@H](OC(C)=O)[C@@H]2OC(C)=O)(c2ccccc2)c2ccc(OC)cc2)cc1`: the GI50 stood at 28 µM in data set [1] and 40 µM in data set [3]. In addition, the viability at 100 µM (in the data set with Jurkat; in data set [2]; in the data set on HT-29; in the data set with K562; in data set [4]) was over 50% in each case. Moreover, in data set [5], the viability at 24 h, 100 µM came out at 100%.
For the compound `CC(C)(C)[Si](OC[C@H]1O[C@@H](n2cnc3c(N)ncnc32)[C@H](O)[C@@H]1O)(c1ccccc1)c1ccccc1`, the GI50 was 46 µM in data set [1] and 44 µM in data set [3]. For the same compound, the viability at 100 µM with Jurkat is 18.3%; in data set [2], over 50%; in the data set with HT-29, over 50%; in the data set with K562, 45.5%; in data set [4] it was 27.9%. Moreover, the viability at 24 h, 100 µM in data set [5] is 59.3%.
For the compound `Cc1cn([C@@H]2O[C@H](CO[Si](C)(C)C(C)(C)C(C)C)[C@@H](O)[C@H]2O)c(=O)[nH]c1=O`, the GI50 in data set [1] was 64 µM; in data set [3], 68 µM.
The like results for `CC(C)(C)[Si](C)(C)OC[C@H]1O[C@@H](n2ccc(=O)[nH]c2=O)[C@H](O)[C@@H]1O` were, in that order, 84 µM and 71 µM.
`COc1ccc(C(OC[C@H]2O[C@@H](n3ccc(=O)n(C(=O)c4ccccc4)c3=O)[C@H](OC(C)=O)[C@@H]2OC(C)=O)(c2ccccc2)c2ccc(OC)cc2)cc1`: the figures for the GI50 in data set [1] and in data set [3] were 44 µM and 39 µM, respectively.
